Blank lines part the entries; values can stand above or below the compound they belong to. Active and inactive are the calls of the source. The calls are words filed in the database; no cut-off is given here.
Tests used:
U-87 MG [1] = experiment: Induction of intracellular Ca2+ level in human U87MG cells at 1 to 100 uM by Fura-2 AM dye-based assay relative to trifluoperazine; assay type: functional, U-87MG ATCC
In short: (§1)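 U87MG cells or neural stem cells (NSCs) were loaded with 5 μM Fura-2 AM plus 1 μM pluronic acid for 40 min at room temperature. Recording was in HEPES-buffered saline at pH 7.3 with 2 mM CaCl₂. Compounds were applied by bath at 1, 3, 10, 30 or 100 μM. Emission at 510 nm was imaged under 340/380 nm excitation, and the ratio was calculated. Peak amplitude was taken relative to the 0–50 s baseline. Dose–response curves gave EC₅₀ and efficacy.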

U-87 MG [2] = experiment: Induction of intracellular Ca2+ level in human U87MG cells at 100 uM by Fura-2 AM dye-based assay relative to trifluoperazine; assay type: functional, cell-based; settings: U-87MG ATCC; in short: as §1
U-87 MG [3] = experiment: Induction of intracellular Ca2+ level in human U87MG cells by Fura-2 AM dye-based assay; assay type: functional, cell-based, U-87MG ATCC; in short: as §1
NSC [4] = experiment: Induction of intracellular Ca2+ level in human NSC cells at 1 to 100 uM by Fura-2 AM dye-based assay relative to control; assay type: cell-based; settings: read-out: Efficacy; in short: as §1
NSC [5] = experiment: Induction of intracellular Ca2+ level in human NSC cells at 100 uM by Fura-2 AM dye-based assay; assay type: cell-based; in short: as §1
[6] = Selectivity ratio of efficacy for induction of intracellular Ca2+ level in human U87MG cells at 1 to 100 uM to efficacy for induction of intracellular Ca2+ level in human NSC cells at 1 to 100 uM; assay type: functional
U-87 MG [7] = experiment: Cytotoxicity against human U87MG cells assessed as reduction in cell viability after 24 hrs by MTT assay; assay type: functional, cell-based, U-87MG ATCC
In short: (§2)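 Cells were grown in DMEM with 10% FBS and penicillin/streptomycin at 37 °C and 5% CO₂, and used up to passage 20. They were seeded at 1.5 × 10³ cells/well, allowed to attach for 24 h, then treated with vehicle or compound diluted in complete medium for 24 h. MTT reagent was added for 2 h. Viability is expressed relative to cell numbers at initial time. n = 16; one-way ANOVA.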

[8] = Cytotoxicity against human GBL28 cells assessed as reduction in cell viability after 24 hrs by MTT assay; assay type: functional, cell-based; in short: as §2
NSC [9] = experiment: Cytotoxicity against human NSC cells assessed as reduction in cell viability after 24 hrs by MTT assay; assay type: cell-based; in short: as §2
U-87 MG [10] = experiment: Cytotoxicity against human U87MG cells assessed as reduction in cell viability at 1 to 20 uM after 24 hrs by MTT assay relative to control; assay type: functional, U-87MG ATCC; in short: as §2
[11] = Cytotoxicity against human GBL28 cells assessed as reduction in cell viability at 1 to 20 uM after 24 hrs by MTT assay relative to control; assay type: functional; in short: as §2
NSC [12] = experiment: Cytotoxicity against human NSC cells assessed as reduction in cell viability at 1 to 20 uM after 24 hrs by MTT assay relative to control; assay type: cell-based; in short: as §2
U-87 MG [13] = experiment: Potency index, ratio of trifluoperazine IC50 to test compound IC50 for human U87MG cells; assay type: functional, U-87MG ATCC
[14] = Potency index, ratio of trifluoperazine IC50 to test compound IC50 for human GBL28 cells; assay type: functional
U-87 MG [15] = experiment: Antitumor activity against human U87MG cells xenografted in BALB/c mouse assessed as reduction in tumor size at 5 mg/kg/day, ip administered for 21 days with 24 hrs resting period followed by treatment discontinuation till day 39 by hematoxylin and eosin staining based confocal microscopic analysis relative to control; assay type: functional, U-87MG ATCC; design: scale not given: the % may be the effect or the level left
In short: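 Athymic BALB/c nu/nu mice given intracranial U87MG cells (2.5 × 10⁵ cells in 5 μL) into the left frontal lobe (2 mm lateral from bregma, 0.5 mm anterior, 3.5 mm deep). Treatment began on day 3: 5 mg/kg/day i.p., or 0.9% saline for controls (n = 10 each). Dosing ran 21 days, then stopped until day 39. Brains were fixed in 4% PFA, paraffin-embedded, cut at 5 μm and H&E-stained. Tumor volume = [major axis × (minor axis)²]/2.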

U-87 MG [16] = experiment: Antitumor activity against human U87MG cells xenografted in BALB/c mouse assessed as increase in mouse survival at 5 mg/kg, ip administered for 21 days with 24 hrs resting period followed by treatment discontinuation and measured on day 39; assay type: functional, U-87MG ATCC
In short: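 Orthotopic model in athymic BALB/c nu/nu mice: U87MG cells (2.5 × 10⁵ in 5 μL) injected into the left frontal lobe (2 mm lateral to bregma, 0.5 mm anterior, 3.5 mm deep). From day 3, drug was given i.p. at 5 mg/kg/day or 0.9% saline to controls (n = 10 each) for 21 days. Mice were monitored daily and sacrificed when moribund; survival curves were compared by log-rank test.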

Mus musculus [17] = experiment: Toxicity in BALB/c mouse xenografted with human U87MG cells assessed as effect on behavioral changes at 5 mg/kg/day, ip administered for 21 days with 24 hrs resting period followed by treatment discontinuation till day 39; assay type: organism-based; settings: in vivo
In short: (§3)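 Same U87MG orthotopic xenograft mice: 5 mg/kg/day i.p. from day 3 for 21 days, or saline (n = 10 each), with dosing stopped until day 39. Mice were checked daily for general appearance, behavioral changes and neurologic deficits, including parkinsonism and extrapyramidal signs.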

Mus musculus [18] = experiment: Toxicity in BALB/c mouse xenografted with human U87MG cells assessed as induction of neurologic deficits at 5 mg/kg/day, ip administered for 21 days with 24 hrs resting period followed by treatment discontinuation till day 39; assay type: organism-based; settings: in vivo; in short: as §3
U-87 MG [19] = experiment: Induction of intracellular Ca2+ level in human U87MG cells at 1 to 100 uM by Fura-2 AM dye-based assay relative to control; assay type: functional, U-87MG ATCC; in short: as §1
Mus musculus [20] = experiment: Toxicity in BALB/c mouse xenografted with human U87MG cells assessed as effect on general appearance at 5 mg/kg/day, ip administered for 21 days with 24 hrs resting period followed by treatment discontinuation till day 39; assay type: organism-based; settings: in vivo; in short: as §3

Compound: FC(F)(F)c1ccc2c(c1)N(CCCCN1CCC(N3CCCC3)CC1)c1ccccc1S2
- Activity (U-87 MG [1]): 134%
- Activity (U-87 MG [2]): Active
- EC50 (U-87 MG [3]): 6.2 µM
- Emax (NSC [4]): 50%
- Activity (NSC [5]): Non-Toxic
- Ratio [6]: 2
- IC50 (U-87 MG [7]): 2.3 µM
- IC50 [8]: 2.2 µM
- IC50 (NSC [9]): 3.2 µM
- Efficacy (U-87 MG [10]): 82%
- Efficacy [11]: 85%
- Efficacy (NSC [12]): 45%
- Ratio IC50 (U-87 MG [13]): 4 - 5
- Ratio IC50 [14]: 4 - 5
- Activity (U-87 MG [15]): 88%
- Survival (U-87 MG [16]): 6 days
- Activity (Mus musculus [17]): Non-Toxic
- Activity (Mus musculus [18]): Non-Toxic
- Efficacy (U-87 MG [19]): 100%
- Activity (Mus musculus [20]): Non-Toxic

- EC50 (U-87 MG [3]): 13.5 µM
Compound: CN1CCN(CCCN2c3ccccc3Sc3ccc(C(F)(F)F)cc32)CC1 [TRIFLUOPERAZINE]
- Activity (NSC [5]): Non-Toxic
- IC50 (U-87 MG [7]): 9.9 µM
- IC50 [8]: 10.2 µM
- IC50 (NSC [9]): 10.1 µM
- Efficacy (U-87 MG [10]): 82%
- Efficacy [11]: 85%
- Efficacy (NSC [12]): 21%
- Efficacy (U-87 MG [19]): 79%

- EC50 (U-87 MG [3]): 6.7 µM
Compound: FC(F)(F)c1ccc2c(c1)N(CCCCN1CCC(N3CCCCC3)CC1)c1ccccc1S2
- Activity (U-87 MG [1]): 123%
- Activity (U-87 MG [2]): Active
- Activity (NSC [5]): Non-Toxic
- IC50 (U-87 MG [7]): 2.2 µM
- IC50 [8]: 2.1 µM
- IC50 (NSC [9]): 3.1 µM
- Efficacy (U-87 MG [10]): 82%
- Efficacy [11]: 85%
- Efficacy (NSC [12]): 43%
- Ratio IC50 (U-87 MG [13]): 4 - 5
- Ratio IC50 [14]: 4 - 5

Compound: CSc1ccc2c(c1)N(CCCN1CCC(C)CC1)c1ccccc1S2
- Activity (U-87 MG [1]): 76%

Compound: CC1CCN(CCCN2c3ccccc3Sc3ccc(Cl)cc32)CC1
- Activity (U-87 MG [1]): 88%

Compound: CC1CCN(CCCCN2c3ccccc3Sc3ccc(C(F)(F)F)cc32)CC1
- Activity (U-87 MG [1]): 93%

Compound: FC(F)(F)c1ccc2c(c1)N(CCCCN1CCN(c3ccccc3)CC1)c1ccccc1S2
- Activity (U-87 MG [1]): 94%

Compound: CC1CCN(CCCN2c3ccccc3Sc3ccc(C(F)(F)F)cc32)CC1
- Activity (U-87 MG [1]): 83%

Compound: FC(F)(F)c1ccc2c(c1)N(CCCN1CCNCC1)c1ccccc1S2
- Activity (U-87 MG [1]): 108%

Compound: Clc1ccc2c(c1)N(CCCCN1CCC(N3CCCC3)CC1)c1ccccc1S2
- Activity (U-87 MG [1]): 101%

Compound: CC1CCN(CCCCN2c3ccccc3Sc3ccc(F)cc32)CC1
- Activity (U-87 MG [1]): 110%

Compound: FC(F)(F)c1ccc2c(c1)N(CCCN1CCC(N3CCCC3)CC1)c1ccccc1S2
- Activity (U-87 MG [1]): 72%

Compound: CSc1ccc2c(c1)N(CCCCN1CCC(C)CC1)c1ccccc1S2
- Activity (U-87 MG [1]): 72%

- EC50 (U-87 MG [3]): 19.9 µM
Compound: FC(F)(F)c1ccc2c(c1)N(CCCCN1CCC(N3CCOCC3)CC1)c1ccccc1S2
- Activity (U-87 MG [1]): 120%
- Activity (U-87 MG [2]): Active
- Activity (NSC [5]): Non-Toxic
- IC50 (U-87 MG [7]): 7.1 µM
- IC50 [8]: 6.5 µM
- IC50 (NSC [9]): 5.6 µM
- Efficacy (U-87 MG [10]): 82%
- Efficacy [11]: 85%
- Efficacy (NSC [12]): 21%

Compound: CN1CCCN(CCCCN2c3ccccc3Sc3ccc(C(F)(F)F)cc32)CC1
- Activity (U-87 MG [1]): 107%

Source: ChEMBL document CHEMBL4229388, “Repositioning of the antipsychotic trifluoperazine: Synthesis, biological evaluation and in silico study of trifluoperazine analogs as anti-glioblastoma agents” (Eur J Med Chem, 2018)
